In the RNAGym collection of RNA variant scans (doi:10.1126/science.aae0568):
This sample holds only a part of the variants without activity.

B1: tRNA (parent)
chain: GUUCCGUUGGCGUAAUGGUAACGCGUCUCCCUCCUAAGGAGAAGACUGCGGGUUCGAGUCCCGUACGGAACG

Variants of: B1
Assay: yeast fitness relative to wild type (ratio to wild type); higher = fitter; tRNA-Arg(CCU), competitive growth, 37 C, YPD
Method in brief: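 Changes in genotype frequencies gave Darwinian fitness relative to wild type. Frequencies were read by 100-nucleotide paired-end sequencing of gene amplicons before and after pooled Saccharomyces cerevisiae strains, carrying tRNA-Arg(CCU) gene variants at the native locus, were competed in YPD at 37°C for 24 hours in six replicates. A genotype was kept only with ≥ 100 starting reads, and estimates < 0.5 were set to 0.5.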

Variant	yeast fitness
C11G A14U U59G	≤ 0.5
C11G A15C	0.528
C11G A15C C24G C46A	0.546
C11G A15C C34U A65C	≤ 0.5
C11G A15C C46G U59A	≤ 0.5
C11G A15C G38C C49G	≤ 0.5
C11G A15C G48C C55G G67C A70U	≤ 0.5
C11G A15G C24G C46G G67A	≤ 0.5
C11G A15G U26G C66U	≤ 0.5
C11G A15U A65C	0.544
C11G A15U C22U A42G	≤ 0.5
C11G A15U C31A A70C	≤ 0.5
C11G A15U G58U C66A A70C	≤ 0.5
C11G A15U U16C C24G A40G C62U A70C	≤ 0.5
C11G A20C C49A U54G	≤ 0.5
C11G A20C G23A G52C C61U	0.662
C11G A20G A43U U47A A65U G67C	≤ 0.5
C11G A20U A45C	≤ 0.5
C11G A21C G56A	≤ 0.5
C11G A21G A57G	≤ 0.5
C11G A21G C31G	≤ 0.5
C11G A21U A42U	≤ 0.5
C11G A21U C24U	≤ 0.5
C11G A21U C30A G44A G52C A65U	0.507

Variant	yeast fitness
C11G A21U G68C	≤ 0.5
C11G A21U U26C U47C G68C	≤ 0.5
C11G A36C U47C C49U A69C	≤ 0.5
C11G A36U A40C	0.612
C11G A36U A42G A43C C49U A57U A65C	≤ 0.5
C11G A37C A42G C66G G68U	≤ 0.5
C11G A37C A45U G68C	≤ 0.5
C11G A37U	≤ 0.5
C11G A37U C46U G63U	≤ 0.5
C11G A40C	0.6
C11G A42U A43C	≤ 0.5
C11G A42U A65G C66G G68A	≤ 0.5
C11G A42U C66G G67U	≤ 0.5
C11G A57U C66U	≤ 0.5
C11G C22G A45C	≤ 0.5
C11G C22G C66A A69U	0.533
C11G C22U A36C G52C C66U	≤ 0.5
C11G C22U C27U U47A G52C	0.67
C11G C22U U53C G68C	0.521
C11G C24A G48C U54G C55U C66U	≤ 0.5
C11G C24A U28G A36G G63A	≤ 0.5
C11G C24G C27A U28C A65U	0.533
C11G C24G C27A U28C C66U	≤ 0.5
C11G C24G C27A U28C G67A	≤ 0.5

Variant	yeast fitness
C11G C24G C27U C55U	0.55
C11G C24G C30U A43U C60G A65C	≤ 0.5
C11G C24G C49U	≤ 0.5
C11G C24G C60A G68A	≤ 0.5
C11G C24U A45C C55U	≤ 0.5
C11G C24U C49U	≤ 0.5
C11G C24U C55G	≤ 0.5
C11G C24U G67A	≤ 0.5
C11G C24U G68C	0.523
C11G C24U U28C A42G C60U C62G	≤ 0.5
C11G C24U U28C C55G	≤ 0.5
C11G C24U U35A	0.622
C11G C27G A42C A45C	≤ 0.5
C11G C27G C66U	≤ 0.5
C11G C27U C33U A65C G67A	≤ 0.5
C11G C27U U28A	0.537
C11G C29A	0.518
C11G C29A A40U G52A	≤ 0.5
C11G C29G C33U C46A C49G	0.564
C11G C29G G38A G44A C46U C62A	≤ 0.5
C11G C29U A36C A42G C46G	≤ 0.5
C11G C29U C34U C62A C66U	0.565
C11G C29U C34U G51C C66U	≤ 0.5
C11G C29U C34U G68C	≤ 0.5

Variant	yeast fitness
C11G C30A	0.588
C11G C30A G44C G52C U64G	≤ 0.5
C11G C30A U47G U53C	0.597
C11G C30U A37C A70U	≤ 0.5
C11G C30U A37C C46U	0.664
C11G C30U C31G C33G A37U U64A	≤ 0.5
C11G C31G A36U	≤ 0.5
C11G C31U	0.632
C11G C31U C33U	0.509
C11G C31U G41C	≤ 0.5
C11G C31U G67C	0.632
C11G C33A A42C	0.7
C11G C33U A36G C55U	≤ 0.5
C11G C34U A42C C66A	≤ 0.5
C11G C34U C55G	0.689
C11G C46A	0.576
C11G C46G	0.75
C11G C46U C49A C55U A69U	0.536
C11G C49A G67C	≤ 0.5
C11G C49G C66A G67U	≤ 0.5
C11G C49U C61A	0.582
C11G C55G	0.594
C11G C55G A57C	≤ 0.5
C11G C60G A65C	≤ 0.5

Variant	yeast fitness
C11G C60G G67C	0.667
C11G C61U G68A	≤ 0.5
C11G C66A	≤ 0.5
C11G C66A A69U	≤ 0.5
C11G C66U	0.615
C11G G12A A42U C61A A65U	0.528
C11G G12A C22U G44A	≤ 0.5
C11G G12A C24A C30G G44C C61G	≤ 0.5
C11G G12A C27U A43G	≤ 0.5
C11G G12A C60U A70G	≤ 0.5
C11G G12A G41C C66A G67C	0.596
C11G G12C	0.7
C11G G12C A20C C24G A37G G68A A69C	≤ 0.5
C11G G12C A20G A43G A45C A69U	≤ 0.5
C11G G17A A20U C33G A43C C61G A65G	≤ 0.5
C11G G17A A37U A70G	≤ 0.5
C11G G17C C34A A43C G56C	≤ 0.5
C11G G18A G23A C60G	≤ 0.5
C11G G18C A21G A40U A70U	0.509
C11G G23C A36U G44C G68A	0.717
C11G G23C A37G A57C	0.979
C11G G23C G39A	0.525
C11G G25A A45C	≤ 0.5
C11G G25A G56A C60A C62U G68C	≤ 0.5

Variant	yeast fitness
C11G G38C C55U C61G	≤ 0.5
C11G G39C	0.6
C11G G39C G50C	0.545
C11G G41A U53C	≤ 0.5
C11G G41C	0.662
C11G G41C C55U G58A	≤ 0.5
C11G G48A	0.582
C11G G48A C49G	0.587
C11G G50U C62G	≤ 0.5
C11G G56A	0.721
C11G G58A A70G	0.659
C11G G67A	0.635
C11G U13A	1.03
C11G U13C G58C A69U	≤ 0.5
C11G U13G	0.599
C11G U13G A21G G63A	≤ 0.5
C11G U16A C22U A45U	≤ 0.5
C11G U16A C29U	≤ 0.5
C11G U16C C22U G68U	≤ 0.5
C11G U16C C27G	≤ 0.5
C11G U16C C27G C61U	0.545
C11G U16G G38C U54A C66A	0.648
C11G U19A C31U A43G G52C	≤ 0.5
C11G U19C A40G C66G A69U	≤ 0.5

Variant	yeast fitness
C11G U26A	0.583
C11G U26A U35A G67C	≤ 0.5
C11G U26C G67C A69C	≤ 0.5
C11G U28A A65U A69U	≤ 0.5
C11G U28C U54C G58A	0.53
C11G U32A A37C G39A A43G G58C C60A C62U	≤ 0.5
C11G U32A A37C G39A A43G U54C C62G	≤ 0.5
C11G U32A C33G C34A A57C	≤ 0.5
C11G U32C	0.597
C11G U32G U54A U59A G67A	≤ 0.5
C11G U35A C62A C66G	≤ 0.5
C11G U35A C66U	0.51
C11G U35C A43C G52C U54A	0.644
C11G U47A G48A	0.58
C11G U47A G52A G58C G63C C66G	0.664
C11G U54C	0.512
C11G U54C C62U	≤ 0.5
C11G U59C	0.589
C11U A14C C30G A40G C49A G68A	0.537
C11U A14G A57G U59C A69U	≤ 0.5
C11U A14G A65U G68A	0.617
C11U A14G C27U C31U A36C G44C A45G G56C	≤ 0.5
C11U A14G G23A	0.504
